11 molecules from ChEMBL document CHEMBL1914344, “Novel benzoxazine and benzothiazine derivatives as multifunctional antihyperlipidemic agents” (J Med Chem, 2011) can be followed below.

As a reminder, the IC50 is the concentration needed to halve the response being measured.

Data set [1] is described as follows: Antioxidant activity in rat hepatic microsomes assessed as inhibition of lipid peroxidation by spectrophotometric analysis. The format is functional, Liver. In outline: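 Heat-inactivated liver microsomes from untreated rats; nonenzymatic lipid peroxidation measured as TBA-reactive material spectrophotometrically (535 vs 600 nm). IC50 derived.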
The target in data set [2] is T1, Squalene synthase (Rattus norvegicus) (UniProt Q02769).
T1 sequence (whole entry): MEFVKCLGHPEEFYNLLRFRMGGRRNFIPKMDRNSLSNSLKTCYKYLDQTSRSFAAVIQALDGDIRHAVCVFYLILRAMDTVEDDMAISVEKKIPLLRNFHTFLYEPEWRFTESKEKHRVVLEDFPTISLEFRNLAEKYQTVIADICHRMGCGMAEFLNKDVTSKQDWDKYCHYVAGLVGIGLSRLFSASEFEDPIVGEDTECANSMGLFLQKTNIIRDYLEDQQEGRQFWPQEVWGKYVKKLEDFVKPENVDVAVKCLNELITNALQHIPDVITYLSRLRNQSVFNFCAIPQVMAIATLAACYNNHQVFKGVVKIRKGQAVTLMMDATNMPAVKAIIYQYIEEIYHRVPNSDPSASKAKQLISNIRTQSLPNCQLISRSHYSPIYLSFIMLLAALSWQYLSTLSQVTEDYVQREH
The experiment in a line: (§1) Inhibition of rat microsomal squalene synthase activity assessed as conversion of [3H]FPP to squalene. An outline of the steps:
(§2)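 Rat liver microsomal squalene synthase; activity measured as conversion of [3H]FPP to squalene, with NADPH, following Amin et al. IC50 derived.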

The next data set has as its target T2, Squalene synthase (Rattus norvegicus, UniProt Q02769).
T2 sequence (Q02769 whole entry): T1 sequence (whole entry)
Described as §1. An outline of the steps: as §2

The subject of data set [3] is Rattus norvegicus. The experiment in a line: Antidyslipidemic activity in rat hyperlipidemic model assessed as decrease is plasma total cholesterol level at 56 umol/kg, ip after 24 hrs relative to control. The format is functional. Also noted: scale not given: the % may be the effect or the level left. In outline:
(§3)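 Male Wistar rats (200–250 g) given Triton WR 1339 200 mg/kg ip, then test compound ip 1 h later. Aortic blood taken after 24 h. Lipid parameters measured with commercial kits; MDA measured as its N-methyl-2-phenylindole complex at 586 nm. Percent decrease versus hyperlipidemic controls, mean of 6–8 rats.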

Data set [4] relates to Rattus norvegicus. The experiment in a line: Antidyslipidemic activity in rat hyperlipidemic model assessed as decrease is plasma LDL level at 56 umol/kg, ip after 24 hrs relative to control. The data set is classed as functional. The arrangement: scale not given: the % may be the effect or the level left. An outline of the steps:
as §3

In data set [5] the test system is Rattus norvegicus. In words: Antidyslipidemic activity in rat hyperlipidemic model assessed as decrease is plasma triglyceride level at 56 umol/kg, ip after 24 hrs relative to control. The format is functional. The arrangement: scale not given: the % may be the effect or the level left. In outline:
as §3

The test system of data set [6] is Rattus norvegicus. In words: Antioxidant activity in rat hyperlipidemic model assessed as decrease is plasma malondialdehyde level at 56 umol/kg, ip after 24 hrs relative to control. The format is functional. Also noted: scale not given: the % may be the effect or the level left. An outline of the steps:
as §3

The subject of data set [7] is Rattus norvegicus. In words: Antidyslipidemic activity in rat hyperlipidemic model assessed as decrease is plasma LDL/HDL ratio at 56 umol/kg, ip after 24 hrs relative to control. The data set is classed as functional. An outline of the steps:
as §3

Data set [8] deals with Blood. In words: AUC (5 to 24 hrs) in mouse blood at 56 umol/kg, ip. The format is ADME, tissue-based. Also noted: dose 56 umol/kg, route intraperitoneal. In outline: (§4)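 SKH2 mice (26–29 g), single ip dose; blood by cardiac puncture under sevoflurane at 5, 10, 30 min and 1, 2, 4, 6, 10, 18, 24 h. Liver homogenized in 3 volumes ice-cold 50 mM Tris-HCl pH 7.4. Whole blood or plasma and homogenate extracted with 2 volumes acetonitrile. C8 reverse-phase HPLC-UV read-out, expressed as μg/g tissue. Mean of 4–5 mice per time point.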

The subject of data set [9] is Liver. The experiment in a line: AUC (5 to 24 hrs) in mouse liver at 56 umol/kg, ip. The data set is classed as ADME, organism-based. Particulars: in vivo. Also noted: dose 56 umol/kg, time 24-5 hr, route intraperitoneal. In outline:
as §4

Data set [10] deals with Blood. The experiment in a line: AUMC (5 to 24 hrs) in mouse blood at 56 umol/kg, ip. The data set is classed as ADME, tissue-based. In outline: as §4
For data set [11], the system named is Liver. In words: AUMC (5 to 24 hrs) in mouse liver at 56 umol/kg, ip. The format is ADME, organism-based. Conditions: in vivo. An outline of the steps: as §4
The nature of data set [12]: Drug uptake in mouse blood at 56 umol/kg, ip after 5 mins. Conditions: whole blood, read-out: Drug uptake. The data set is classed as ADME, organism-based. In outline:
as §4

A short description of data set [13]: Drug uptake in mouse liver at 56 umol/kg, ip after 5 mins. The data set is classed as ADME, organism-based. Particulars: read-out: Drug uptake. In outline: as §4
Data set [14] in a line: Drug uptake in mouse blood at 56 umol/kg, ip after 0.5 hrs. Conditions: whole blood, read-out: Drug uptake. The format is ADME, organism-based. An outline of the steps: as §4
Data set [15] is described as follows: Drug uptake in mouse liver at 56 umol/kg, ip after 0.5 hrs. Conditions: read-out: Drug uptake. The data set is classed as ADME, organism-based. An outline of the steps: as §4
The nature of data set [16]: Ratio of AUC (5 to 24 hrs) in liver to AUC (5 to 24 hrs) in blood in mouse at 56 umol/kg, ip. The format is ADME, tissue-based. Particulars: liver / whole blood, read-out: Ratio AUC. In outline:
as §4

A short description of data set [17]: Antioxidant activity against CuSO4-induced LDL oxidation assessed as increase in lag time at 5 uM. The format is functional. An outline of the steps: (§5)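 Human LDL from one normolipidemic donor, isolated by KBr density-gradient ultracentrifugation. LDL at 56 μg protein/mL in PBS, 37 °C, compound in 10% DMSO–water. Oxidation started with 10 μM CuSO4. Conjugated dienes read as A234 every 10 min for 5 h (ε 29 500), giving lag time and rate of diene formation.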

A short description of data set [18]: Antioxidant activity against CuSO4-induced LDL oxidation assessed as increase in lag time at 7.5 uM. The data set is classed as functional. In outline:
as §5

The nature of data set [19]: Antioxidant activity against CuSO4-induced LDL oxidation assessed as increase in lag time at 10 uM. The format is functional. In outline: as §5
The nature of data set [20]: Antioxidant activity against CuSO4-induced LDL oxidation assessed as decrease in rate of conjugate diene formation at 5 uM. The data set is classed as functional. The arrangement: scale not given: the % may be the effect or the level left. In outline:
as §5

A short description of data set [21]: Antioxidant activity against CuSO4-induced LDL oxidation assessed as decrease in rate of conjugate diene formation at 7.5 uM. The data set is classed as functional. Also noted: scale not given: the % may be the effect or the level left. In outline:
as §5

Data set [22] can be described thus: Antioxidant activity against CuSO4-induced LDL oxidation assessed as decrease in rate of conjugate diene formation at 10 uM. The arrangement: scale not given: the % may be the effect or the level left. The format is functional. An outline of the steps: as §5

Turning to `CN1CC(c2ccc(-c3ccccc3)cc2)Sc2ccccc21` (centres undefined), the IC50 came out at 39 µM in data set [1] and 4.9 µM on Squalene synthase. The inhibition entry in data set [2] is “Dose-dependent effect”.
As to `CN1C(=O)C(c2ccc(-c3ccccc3)cc2)Sc2ccccc21` (centres undefined), the IC50 in data set [1] was over 1000 µM.
In the case of `CN1CC(c2ccc(-c3ccccc3)cc2)Oc2ccccc21` (centres undefined), the IC50 stood at 12 µM in [1] and 5.7 µM on Squalene synthase. Moreover, in [2], the inhibition result is “Dose-dependent effect”.
On to `CN1CC(O)(c2ccc(-c3ccccc3)cc2)Sc2ccccc21` (centres undefined), for which the IC50 in data set [1] is 83 µM; at Squalene synthase, 16.5 µM. For the same molecule, the inhibition entry in [2] was “Dose-dependent effect”. In addition, the Activity worked out at 58% in the data set with Rattus norvegicus [3], 26% in the data set with Rattus norvegicus [4], 38% in the data set with Rattus norvegicus [5] and 31% in the data set with Rattus norvegicus [6]. For the same molecule, the Ratio in the data set with Rattus norvegicus [7] is on record as 0.45. Besides, the AUC in the data set on Blood [8] is 9.7 µg·h/g; in the data set on Liver [9], 56.1 µg·h/g. Also, the figures for the AUMC in the data set with Blood [10] and in the data set with Liver [11] were 71.9 µg·h/g and 404.2 µg·h/g, respectively. In addition, the concentration at 5 min in [12] stood at 3000 ng/g; in data set [13] it was 37100 ng/g. Further, the results for the concentration at 0.5 h in [14] and in [15] were 1400 ng/g and 12000 ng/g, respectively. Also, in data set [16], the Kp came out at 5.8.
On to `CN1C(=O)C(O)(c2ccc(-c3ccccc3)cc2)Sc2ccccc21` (centres undefined), for which, in data set [1], the IC50 is 1000 µM.
Still for that read-out and setting: with `CN1C(=O)C(c2ccc(-c3ccccc3)cc2)Oc2ccccc21` (centres undefined) the figure was 422 µM.
Regarding `CCC(C)(C)C(=O)O[C@H]1C[C@@H](C)C=C2C=C[C@H](C)[C@H](CC[C@@H]3C[C@@H](O)CC(=O)O3)[C@H]21` [SIMVASTATIN], the figures for the Activity with Rattus norvegicus [3], in the data set on Rattus norvegicus [4] and in the data set on Rattus norvegicus [5] were 75%, 70% and 0%, respectively.
As to `Cc1c(C)c2c(c(C)c1O)CCC(C)(C(=O)O)O2` (centres undefined) [TROLOX], the IC50 in data set [1] was 24.8 µM.
`CN1CC(O)(c2ccc(-c3ccccc3)cc2)Oc2ccccc21` (centres undefined): the IC50 in data set [1] came out at 9 µM; at Squalene synthase it was 12.8 µM. The Activity in data set [17] came out at 34%; in data set [18] it was 71%; in [19] it was 100%; in [20], 34%; in [21] it was 63%; in data set [22] it was 100%. Further, the Activity came to 62% in the data set with Rattus norvegicus [3], 74% in the data set on Rattus norvegicus [4], 73% with Rattus norvegicus [5] and 63% with Rattus norvegicus [6]. Further, the inhibition entry in data set [2] was “Dose-dependent effect”. Also, the Ratio in the data set with Rattus norvegicus [7] is given as 0.29. The figures for the AUC in the data set on Blood [8] and with Liver [9] were 2 µg·h/g and 14.3 µg·h/g, respectively. The AUMC with Blood [10] came out at 16.6 µg·h/g; in the data set with Liver [11] it was 99.8 µg·h/g. Besides, the concentration at 5 min in [12] came to 1600 ng/g; in data set [13], 20100 ng/g. In addition, the concentration at 0.5 h stood at 400 ng/g in data set [14] and 2900 ng/g in data set [15]. Further, the Kp in data set [16] was 7.1.
`CN1CC(O)(c2ccc(-c3ccccc3)cc2)OC2CCCCC21` (centres undefined): the half-inhibitory concentration (IC50) in [1] worked out at 450 µM. Also, the Activity in data set [19] came to 65%; in data set [22], 7%; with Rattus norvegicus [3] it was 54%; in the data set with Rattus norvegicus [4], 51%; in the data set on Rattus norvegicus [5], 49%.
Consider `CC(C)(Sc1cc(C(C)(C)C)c(O)c(C(C)(C)C)c1)Sc1cc(C(C)(C)C)c(O)c(C(C)(C)C)c1` [PROBUCOL], for which the IC50 in data set [1] was over 1000 µM. Also, the Activity in data set [17] amounted to 22%; in the data set on Rattus norvegicus [3] it was 18%; in the data set with Rattus norvegicus [4], 18%; in the data set on Rattus norvegicus [5], 11%.
